# Data taken from ChEMBL document CHEMBL1123453, “Quinazoline antifolates inhibiting thymidylate synthase: benzoyl ring modifications” (J Med Chem, 1986).
# Assays:
# Dihydrofolate reductase = target: T1, Dihydrofolate reductase (Mus musculus, UniProt P00375); assay: The compound was evaluated in vitro for inhibition of purified L1210 dihydrofolate reductase
# T1 sequence (P00375 whole entry): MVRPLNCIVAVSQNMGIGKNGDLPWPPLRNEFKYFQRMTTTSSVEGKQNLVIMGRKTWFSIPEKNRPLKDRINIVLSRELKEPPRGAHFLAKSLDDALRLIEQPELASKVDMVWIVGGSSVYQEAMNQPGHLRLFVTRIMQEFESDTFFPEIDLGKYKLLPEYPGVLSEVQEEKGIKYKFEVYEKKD
# L1210 = assay: The compound was evaluated for the inhibition of growth of L1210 cells in culture; type: functional, cell-based; details: Mus musculus
# Method in brief: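 L1210 cells grown in culture; growth inhibition reported as the ID50 in μM.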
# Thymidylate synthase [1] = target: T2, Thymidylate synthase (Mus musculus, UniProt P07607); assay: In vitro inhibition of L1210 thymidylate synthase
# Method in brief: (§1)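 Thymidylate synthase purified from L1210 cells; IC50 determined, with CB3717 assayed as the reference control alongside each compound.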
# Thymidylate synthase [2] = target: T2, Thymidylate synthase; assay: In vitro inhibition of L1210 thymidylate synthase with CB3717 as control; method in brief: as §1
# T2 sequence (P07607 whole entry): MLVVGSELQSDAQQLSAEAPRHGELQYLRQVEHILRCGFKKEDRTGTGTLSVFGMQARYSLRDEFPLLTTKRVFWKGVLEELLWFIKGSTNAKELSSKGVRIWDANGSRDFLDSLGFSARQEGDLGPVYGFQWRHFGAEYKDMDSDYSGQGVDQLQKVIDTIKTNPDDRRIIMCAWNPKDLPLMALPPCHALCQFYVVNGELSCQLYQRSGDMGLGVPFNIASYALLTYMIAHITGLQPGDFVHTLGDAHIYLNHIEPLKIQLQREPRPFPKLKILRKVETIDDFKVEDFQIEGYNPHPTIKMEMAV
SMILES,IC50 (Dihydrofolate reductase),IC50 (L1210),IC50 (Thymidylate synthase [1]),IC50 (Thymidylate synthase [2])
C#CCN(Cc1ccc2nc(N)nc(O)c2c1)c1ccc(C(=O)NC(CCC(=O)O)C(=O)O)cc1Cl (configuration not stated),3 µM,72 µM,5 µM,0.0144 µM
C#CCN(Cc1ccc2nc(N)nc(O)c2c1)c1ccc(C(=O)NC(CCC(=O)O)C(=O)O)c(C)c1 (configuration not stated),25 µM,24 µM,0.4 µM,0.019 µM
C#CCN(Cc1ccc2nc(N)nc(O)c2c1)c1c(Cl)cc(C(=O)NC(CCC(=O)O)C(=O)O)cc1Cl (configuration not stated),3 µM,37 µM,> 5 µM,0.0144 µM

# These reach a lower IC50 (L1210). Values come first.
IC50 (Dihydrofolate reductase),IC50 (L1210),IC50 (Thymidylate synthase [1]),IC50 (Thymidylate synthase [2]),SMILES
11 µM,12 µM,0.03 µM,0.014 µM,C#CCN(Cc1ccc2nc(N)nc(O)c2c1)c1ccc(C(=O)NC(CCC(=O)O)C(=O)O)c(Cl)c1 (configuration not stated)
,7 µM,,,C#CCN(Cc1ccc2[nH]c(N)nc(=O)c2c1)c1ccc(C(=O)NC(CCC(=O)O)C(=O)O)cc1 (configuration not stated)
